# ChEMBL document CHEMBL1124260, “Synthesis and antitumor activity of quaternary ellipticine glycosides, a series of novel and highly active antitumor agents” (1988)
# Experiments:
# Assay type in all cases: functional
# Mus musculus [1] = experiment: Number of survivors out of 6 ip implanted L1210 leukemia mouse, tested after 80 days at 30 mg/kg; settings: route intraperitoneal
# Method in brief: (§1)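 Female BDF1 mice implanted ip with ascitic fluid holding 10^5 L1210 cells. Saline-dissolved drug given ip daily on days 1-5, starting 24 h after implant. Six mice per dose group, followed 80 days. Survivors/total counted at day 80; ILS % from mean survival time vs controls.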
# Mus musculus [2] = experiment: Antitumor activity against ip implanted L1210 leukemia in mouse after ip administration of 30 mg/kg for 5 days expressed as increase in mean life span; settings: route intraperitoneal; for ILS at 30 mg/kg: Mus musculus, L1210, ip, 120 h; for ILS: 30 mg/kg
# Method in brief: (§2)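 Drug was dissolved in 0.9% NaCl, diluted just before use and given ip once daily for 5 consecutive days, starting 24 h after transplant. ILS % = mean survival time of treated vs control mice, observed for 80 days.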
# Mus musculus [3] = experiment: Antitumor activity against ip implanted L1210 leukemia in mouse after ip administration of 10 mg/kg for 5 days expressed as increase in mean life span; settings: route intraperitoneal; for ILS at 10 mg/kg: Mus musculus, L1210, ip, 120 h; for ILS: 10 mg/kg; method in brief: as §2
# Mus musculus [4] = experiment: Number of survivors out of 6 ip implanted L1210 leukemia mouse tested after 80 days at 10 mg/kg; settings: route intraperitoneal; method in brief: as §1
# Mus musculus [5] = experiment: Number of survivors out of 6 ip implanted L1210 leukemia mouse tested after 80 days at 20 mg/kg; settings: route intraperitoneal; method in brief: as §1
# Mus musculus [6] = experiment: Antitumor activity against ip implanted L1210 leukemia in mouse after ip administration of 20 mg/kg for 5 days expressed as increase in mean life span; settings: 120 h, route intraperitoneal; method in brief: as §2
# Mus musculus [7] = experiment: Antitumor activity against ip implanted L1210 leukemia in mouse after ip administration of 40 mg/kg for 5 days expressed as increase in mean life span; settings: 120 h, route intraperitoneal; method in brief: as §2
# Mus musculus [8] = experiment: Number of survivors out of 6 ip implanted L1210 leukemia mouse tested after 80 days at 40 mg/kg; settings: route intraperitoneal; method in brief: as §1
# Mus musculus [9] = experiment: Number of survivors out of 6 ip implanted L1210 leukemia mouse tested after 80 days at 5 mg/kg; settings: route intraperitoneal; method in brief: as §1
# Mus musculus [10] = experiment: Antitumor activity against ip implanted L1210 leukemia in mouse after ip administration of 5 mg/kg for 5 days expressed as increase in mean life span; settings: route intraperitoneal; for ILS at 5 mg/kg: Mus musculus, L1210, ip, 120 h; for ILS: 5 mg/kg; method in brief: as §2
compound,measurement,setting,value
Br.CC(=O)[O-].Cc1c2cc[n+](C3O[C@H](C)[C@@H](O)[C@@H]3O)cc2c(C)c2c1[nH]c1ccc(O)cc12 (some centres not stated),Cures,Mus musculus [1],1
same,ILS at 30 mg/kg,Mus musculus [2],> 217%
Cc1c2cc[n+](C3O[C@H](CO)[C@@H](O)[C@H]3O)cc2c(C)c2c1[nH]c1ccc(O)cc12.[Br-] (some centres not stated),Cures,Mus musculus [1],2
same,ILS at 30 mg/kg,Mus musculus [2],> 387%
CC(=O)[O-].Cc1c2cc[n+]([C@@H]3O[C@H](CO)[C@@H](O)[C@@H]3O)cc2c(C)c2c1[nH]c1ccc(O)cc12,Cures,Mus musculus [1],1
same,ILS at 30 mg/kg,Mus musculus [2],> 262%
Cc1c2cc[n+]([C@H]3O[C@H](CO)[C@@H](O)[C@H]3O)cc2c(C)c2c1[nH]c1ccc(O)cc12.[Br-],ILS at 10 mg/kg,Mus musculus [3],138%
same,Cures,Mus musculus [4],0
Cc1c2cc[n+]([C@@H]3O[C@@H](C)[C@H](O)[C@H]3O)cc2c(C)c2c1[nH]c1ccc(O)cc12.[Cl-],Cures,Mus musculus [1],1
Cc1c2cc[n+]([C@H]3O[C@H](CO)[C@@H](O)[C@@H]3O)cc2c(C)c2c1[nH]c1ccc(O)cc12.[Br-],Cures,Mus musculus [5],0
same,ILS at 10 mg/kg,Mus musculus [3],> 379%
same,Cures,Mus musculus [4],2
same,ILS at 20 mg/kg,Mus musculus [6],91%
CC(=O)[O-].Cc1c2cc[n+]([C@H]3O[C@@H](CO)[C@H](O)[C@H]3O)cc2c(C)c2c1[nH]c1ccc(O)cc12,Cures,Mus musculus [1],1
same,ILS at 30 mg/kg,Mus musculus [2],> 269%
Cc1c2cc[n+]([C@@H]3O[C@H](C)[C@@H](O)[C@H]3O)cc2c(C)c2c1[nH]c1ccc(O)cc12.[Cl-],Cures,Mus musculus [1],1
same,ILS at 30 mg/kg,Mus musculus [2],> 230%
Cc1c2cc[n+]([C@H]3O[C@@H](C)[C@H](O)[C@@H](O)[C@H]3O)cc2c(C)c2c1[nH]c1ccc(O)cc12.[Br-],ILS at 40 mg/kg,Mus musculus [7],78%
same,Cures,Mus musculus [8],0
COc1ccc2[nH]c3c(C)c4cc[n+](C5O[C@@H](C)[C@H](O)[C@@H](O)[C@H]5O)cc4c(C)c3c2c1.[Br-] (some centres not stated),Cures,Mus musculus [1],0
same,ILS at 30 mg/kg,Mus musculus [2],56%
Cc1c2cc[n+](C3O[C@@H](C)[C@H](O)[C@@H](O)[C@H]3O)cc2c(C)c2c1[nH]c1ccccc12.[Br-] (some centres not stated),ILS at 40 mg/kg,Mus musculus [7],40%
same,Cures,Mus musculus [8],0
Cc1c2cc[n+]([C@@H]3O[C@H](CO)[C@@H](O)[C@@H](O)[C@H]3O)cc2c(C)c2c1[nH]c1ccc(O)cc12.[Br-],ILS at 10 mg/kg,Mus musculus [3],> 254%
same,Cures,Mus musculus [4],1
Cc1c2cc[n+]([C@H]3OC[C@@H](O)[C@@H](O)[C@@H]3O)cc2c(C)c2c1[nH]c1ccc(O)cc12.[Br-],Cures,Mus musculus [5],3
same,ILS at 20 mg/kg,Mus musculus [6],> 606%
Cc1c2cc[n+]([C@@H]3O[C@H](C)[C@H](O)[C@H](O)[C@H]3O)cc2c(C)c2c1[nH]c1ccc(O)cc12.[Br-],Cures,Mus musculus [1],0
same,ILS at 30 mg/kg,Mus musculus [2],124%
COc1ccc2[nH]c3c(C)c4cc[n+]([C@@H]5O[C@H](C)[C@H](O)[C@H](O)[C@H]5O)cc4c(C)c3c2c1.[Br-],Cures,Mus musculus [1],0
same,ILS at 30 mg/kg,Mus musculus [2],20%
Cc1c2cc[n+]([C@@H]3O[C@H](C)[C@H](O)[C@H](O)[C@H]3O)cc2c(C)c2c1[nH]c1ccccc12.[Br-],Cures,Mus musculus [1],0
same,ILS at 30 mg/kg,Mus musculus [2],20%
CC(=O)N[C@@H]1[C@@H](O)[C@H](O)[C@@H](CO)O[C@H]1[n+]1ccc2c(C)c3[nH]c4ccc(O)cc4c3c(C)c2c1.[Cl-],Cures,Mus musculus [1],0
same,ILS at 30 mg/kg,Mus musculus [2],39%
Cc1c2cc[n+]([C@H]3OC[C@@H](O)[C@H](O)[C@@H]3O)cc2c(C)c2c1[nH]c1ccc(O)cc12.[Cl-],ILS at 10 mg/kg,Mus musculus [3],> 651%
same,Cures,Mus musculus [4],4
CC(=O)N[C@@H]1[C@@H](O)[C@@H](O)[C@@H](CO)O[C@H]1[n+]1ccc2c(C)c3[nH]c4ccc(O)cc4c3c(C)c2c1.[Cl-],Cures,Mus musculus [1],0
same,ILS at 30 mg/kg,Mus musculus [2],8%
COc1ccc2[nH]c3c(C)c4cc[n+](C5OCC(O)C(O)C5O)cc4c(C)c3c2c1.[Br-] (configuration not stated),Cures,Mus musculus [1],0
same,ILS at 30 mg/kg,Mus musculus [2],56%
Cc1c2cc[n+](C3OC(CO)C(O)C(O)C3O)cc2c(C)c2c1[nH]c1ccccc12.[Br-] (configuration not stated),ILS at 40 mg/kg,Mus musculus [7],39%
same,Cures,Mus musculus [8],0
Cc1c2cc[n+](C3OC(C(N)=O)C(O)C(O)C3O)cc2c(C)c2c1[nH]c1ccc(O)cc12.[Br-] (configuration not stated),Cures,Mus musculus [9],0
same,ILS at 5 mg/kg,Mus musculus [10],49%
Cc1c2cc[n+](C3CC(O)C(CO)O3)cc2c(C)c2c1[nH]c1ccc(O)cc12.[Cl-] (configuration not stated),ILS at 10 mg/kg,Mus musculus [3],> 390%
same,Cures,Mus musculus [4],2
CC(=O)[O-].Cc1c2cc[n+](C3OC(C)C(O)C(O)C3O)cc2c(C)c2c1[nH]c1ccc(O)cc12 (configuration not stated),Cures,Mus musculus [1],3
same,ILS at 30 mg/kg,Mus musculus [2],> 615%
COc1ccc2[nH]c3c(C)c4cc[n+](C5OC(CO)C(O)C(O)C5O)cc4c(C)c3c2c1.[Br-] (configuration not stated),ILS at 10 mg/kg,Mus musculus [3],14%
same,Cures,Mus musculus [4],0
Cc1c2cc[n+]([C@@H]3OC[C@@H](O)[C@@H](O)[C@H]3O)cc2c(C)c2c1[nH]c1ccc(O)cc12.[Br-],ILS at 10 mg/kg,Mus musculus [3],> 396%
same,Cures,Mus musculus [4],2
Cc1c2cc[n+]([C@H]3O[C@@H](CO)[C@H](O)[C@@H]3O)cc2c(C)c2c1[nH]c1ccc(O)cc12.[Br-],ILS at 10 mg/kg,Mus musculus [3],> 391%
same,Cures,Mus musculus [4],2
Cc1c2cc[n+]([C@@H]3O[C@H](CO)[C@H](O)[C@H](O)[C@H]3O)cc2c(C)c2c1[nH]c1ccc(O)cc12.[Br-],Cures,Mus musculus [5],4
same,ILS at 20 mg/kg,Mus musculus [6],> 729%
COc1ccc2[nH]c3c(C)c4cc[n+](C5O[C@@H](CO)[C@H](O)[C@@H]5O)cc4c(C)c3c2c1.[Br-] (some centres not stated),Cures,Mus musculus [1],0
same,ILS at 30 mg/kg,Mus musculus [2],76%
Cc1c2cc[n+](C3OC[C@@H](O)[C@H]3O)cc2c(C)c2c1[nH]c1ccc(O)cc12.[Cl-] (some centres not stated),Cures,Mus musculus [9],0
same,ILS at 5 mg/kg,Mus musculus [10],122%
Cc1c2cc[n+](C3O[C@@H](CO)[C@H](O)[C@@H]3O)cc2c(C)c2c1[nH]c1ccccc12.[Br-] (some centres not stated),Cures,Mus musculus [5],0
same,ILS at 20 mg/kg,Mus musculus [6],80%
Cc1c2cc[n+]([C@@H]3O[C@H](CO)[C@H](O)[C@@H]3O)cc2c(C)c2c1[nH]c1ccc(O)cc12.[Cl-] (stereo in doubt; 43b),ILS,Mus musculus [3],>552%
same,Cures,Mus musculus [4],3
Cc1c2cc[n+]([C@@H]3OC[C@@H](O)[C@@H](O)[C@H]3O)cc2c(C)c2c1[nH]c1ccc(O)cc12.[Br-] (stereo in doubt; 48a),Cures,Mus musculus [1]; 30 mg/kg,0
same,ILS,Mus musculus [2],112%
Cc1c2cc[n+]([C@@H]3OC[C@@H](O)[C@@H](O)[C@H]3O)cc2c(C)c2c1[nH]c1ccc(O)cc12.[Br-] (stereo in doubt; 48b),Cures,Mus musculus [1]; 30 mg/kg,6
same,ILS,Mus musculus [2],>944%
Cc1c2cc[n+]([C@@H]3OC[C@@H](O)[C@@H](O)[C@H]3O)cc2c(C)c2c1[nH]c1ccc(O)cc12.[Br-] (stereo in doubt; 50a),Cures,Mus musculus [1]; 30 mg/kg,5
same,ILS,Mus musculus [2],>857%
Cc1c2cc[n+]([C@H]3O[C@@H](C)[C@@H](O)[C@@H](O)[C@@H]3O)cc2c(C)c2c1[nH]c1ccc(O)cc12.[Br-] (stereo in doubt; 53b),Cures,Mus musculus [1]; 30 mg/kg,3
same,ILS,Mus musculus [2],>583%
Cc1c2cc[n+]([C@H]3O[C@@H](CO)[C@H](O)[C@@H](O)[C@@H]3O)cc2c(C)c2c1[nH]c1ccc(O)cc12.[Br-] (stereo in doubt; 63a),ILS,Mus musculus [3],52%
Cc1c2cc[n+]([C@H]3O[C@@H](CO)[C@H](O)[C@@H](O)[C@@H]3O)cc2c(C)c2c1[nH]c1ccc(O)cc12.[Br-] (stereo in doubt; 63b),Cures,Mus musculus [9]; 5 mg/kg,0
same,ILS,Mus musculus [10],58%
Cc1c2cc[n+]([C@H]3O[C@@H](CO)[C@H](O)[C@@H](O)[C@@H]3O)cc2c(C)c2c1[nH]c1ccc(O)cc12.[Br-] (stereo in doubt; 64a),ILS,Mus musculus [3],88%
same,Cures,Mus musculus [4]; 10 mg/kg,0
Cc1c2cc[n+]([C@H]3O[C@@H](CO)[C@H](O)[C@@H](O)[C@@H]3O)cc2c(C)c2c1[nH]c1ccc(O)cc12.[Br-] (stereo in doubt; 64b),Cures,Mus musculus [9]; 5 mg/kg,2
same,ILS,Mus musculus [10],>362%
Cc1c2cc[n+]([C@H]3O[C@@H](CO)[C@H](O)[C@@H](O)[C@@H]3O)cc2c(C)c2c1[nH]c1ccc(O)cc12.[Br-] (stereo in doubt; 65),ILS,Mus musculus [3],>212%
same,Cures,Mus musculus [4]; 10 mg/kg,1
